Rpn11 block = blocks the human proteasome subunit Rpn11; O00487; human 26S proteasome, Ub4-pepOG fluorescence polarization; 20S core pre-blocked with epoxomicin; inhibition, % at 20 µM; 360,000 compounds, 0.59% hits; AID 588493;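 active = inhibition at 20 µM, scaled to each plate's controls, above about 33%, limit read from the data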
XiGFP reactiv = activators of X-chromosome reactivation in mouse fibroblasts; XiGFP mouse fibroblasts, % GFP-positive cells imaging, 3 d; cells co-treated with 5-aza-dC sensitizer; scaled so ellipticine positive control = 100%; activation, % at 7.58 µM; 360,000 compounds, 0.055% hits; AID 743238;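 active = mean normalized replicate activation at least 10% and every replicate at or above 10%; inconclusive = only one of the two criteria met; inactive = mean below 10% and not all replicates reach 10%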;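 note: 0% = median of on-plate neutral control wells and 100% = ellipticine 6 µM median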
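Schedule: 3 d treatment, 15 min room-temperature fixation; system: 68-5-11 XiGFP fibroblast line; buffer or medium: DMEM plus 5-aza-dC sensitizer; control set: ellipticine 6 µM positive control; compound: one concentration, pinned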
Rin1 Abl inh = blocks binding of human Rin1 to Abl | P00519+Q13671 | TR-FRET Rin1/Abl binding, biochemical | inhibition, % at 7.35 µM | 360,000 compounds, 0.4% hits; in the data active = inhibition above about 5%, passing the limit was not always enough
NadD inh = blocks S. aureus nicotinate mononucleotide adenylyltransferase. purified NadD enzyme, colorimetric absorbance read-out. inhibition, % at 20 µM. 360,000 compounds, 0.78% hits. AID 602399; in the data active = inhibition above about 26%
ABHD5 PLIN5 PPI = ABHD5-PLIN5 protein interaction inhibition; inhibition, % at 4 µM; Q00G26+Q8WTS1; Split G. princeps luciferase complementation, luminescence, 4 h; 360,000 compounds, 0.78% hits;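 active = inhibition above the mean inhibition across every tested compound plus 3 SD, cut at about 22% in these data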;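 note: 0% = DMSO only wells and the 100% control is not disclosed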
Rpn11 confirm = Rpn11 inhibition confirmation, single concentration. shares compounds with Rpn11 block. purified human 26S proteasome, Ub4-pepOG fluorescence polarization; proteasome pretreated with epoxomicin. inhibition, % at 20 µM. 1,900 compounds, 29% hits
MMP-2 inh = blocks human MMP-2, flagging nonselective RPN11 hits | shares compounds with Rpn11 block | recombinant MMP-2, FRET peptide cleavage fluorescence | inhibition, % at 20 µM | 1,900 compounds, 4% hits | AID 602330;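 note: human MMP-2 activated beforehand with APMA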
Thrombin FP = counter-screen for RPN11 inhibitors: inhibition of bovine thrombin; shares compounds with Rpn11 block; bovine thrombin cleavage of Ub4-pepOG, fluorescence polarization; inhibition, % at 20 µM; 1,900 compounds, 13% hits;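 active = mean inhibition at least 40% at 20 µM, or signal 3 deviations below plate average, so some actives read negative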;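 note: plate controls were thrombin with DMSO for no effect and buffer wells lacking thrombin for full effect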
Numbers without * were called inactive; u = inconclusive; x = not tested or not shown; + = active, no number. This is a sample that favours compounds with a hit; in the whole collection about 1.9% have one here. Cut-off read from the data, not from the text of the source, unless noted: active = inhibition above about 40%; inactive = the rest.

SMILES	Rpn11 block	XiGFP reactiv	Rin1 Abl inh	NadD inh	ABHD5 PLIN5 PPI	Rpn11 confirm	MMP-2 inh	Thrombin FP
CC(=O)Nc1ccc2c(c1)Cc1ccc(Cl)cc1-2	-4	0	-5	-9	-2	x	x	x
COc1cc(OC)cc(C(=O)OCC(=O)Nc2ccc(N3CCCCC3)cc2)c1	1	x	3	-4	3	x	x	x
Cc1cc(C(=O)COC(=O)c2ccc(NC(=O)CC#N)cc2)c(C)n1CCc1ccc(F)cc1	53*	0	-1	24	-3	23	-19	17
O=C(Nc1nc2ccc(S(=O)(=O)N3CCCCC3)cc2s1)c1cccnc1	54*	x	-1	3	-8	6	-9	-2
CCOC(=O)CCC(=O)Nc1ccc([N+](=O)[O-])cc1C	138*	0	0	-5	-1	-8	-31	-10
COc1ccc(NC(=O)CN(C)S(=O)(=O)c2ccc(Cl)cc2)c([N+](=O)[O-])c1	39*	x	-3	-7	-1	34	-16	-3
O=C(O)CCCCN1C(=O)/C(=C\c2ccc(OCc3ccccc3)c(OCc3ccccc3)c2)SC1=S	43*	0	5	23	4	43*	2	0
CC(C)(C)c1nc2ccccc2c2nnc(SCC(=O)Nc3nccs3)n12	5	x	1	4	6	x	x	x
COc1cccc2sc(Nc3nc4ccc(NC(C)=O)cc4s3)nc12	41*	1	-1	13	5	25	2	2
COc1ccc2c3c([nH]c2c1)[C@@H](CO)N(C(=O)c1ccc(F)cc1)CC31CCN(C(=O)CC2CC2)CC1	x	0	x	x	x	x	x	x
C[C@@H]1CN([C@@H](C)CO)C(=O)c2cc(-c3cccc(C#N)c3)cnc2O[C@H]1CN(C)C(=O)C1CCC1	x	-1	x	x	x	x	x	x
COc1ccc(NC(=O)c2nc(S(=O)(=O)Cc3cccc(C)c3)ncc2Cl)c(OC)c1	41*	0	0	4	15	27	-35	-9
Cc1nn(-c2ccc(F)cc2)c(Cl)c1/C=N/NC(=O)c1cccc(S(=O)(=O)N2CCCC2)c1	14	0	1	12	-2	x	x	x
C[C@@H]1CN([C@@H](C)CO)S(=O)(=O)c2ccc(C#CCN(C)C)cc2O[C@H]1CN(C)Cc1cccnc1	x	-1	x	x	x	x	x	x
Cc1cccc(C(O)C(O)c2cccc(C)n2)n1 (stereo not drawn)	99*	0	-2	1	-3	-4	1	8
COc1cccc(OC)c1C(=O)NCCN1CCN(C(=O)c2c(OC)cccc2OC)CC1	134*	x	6	-1	-1	-2	-14	-17
O=C1CCCc2oc3c(cc(NS(=O)(=O)c4ccc5c6c(cccc46)C(=O)N5)c4ccccc43)c21	11	0	-2	24	16	x	x	x
COc1ccc(NC(=O)CC(=O)Nc2ccc(OC)cc2OC)c(OC)c1	129*	x	0	0	2	1	-15	-17
Cc1nc2ccc(NC(=O)c3ccc(Cl)c(S(=O)(=O)N(C)c4ccccc4)c3)cc2s1	81*	0	5	5	3	61*	-15	52*
CN(C)c1ccc(N=Nc2ccc(S(N)(=O)=O)cc2)cc1	7	0	-9	4	7	x	x	x
Cn1ncc(Cl)c1C(=O)Nc1cc(C(F)(F)F)ccc1F	+	x	5	1	2	-5	-49	-11
Cc1cc(N/N=C/c2cccc(Cl)c2)nc(NCc2ccccc2)n1	-12	0	0	4	-4	x	x	x
Oc1cccc(-c2sc3ccccc3c2-c2ccc(OCCN3CCCCC3)cc2)c1	x	2	x	8	12	x	x	x
Cc1ccc(-c2ccc(/C=C/C(=O)c3ccccc3)o2)cc1	76*	0	-1	6	13	28	-15	-2
Cc1ccc(CN(C(=O)c2csnn2)C(C(=O)NC2CCCC2)c2ccccn2)cc1 (stereo not drawn)	48*	0	2	2	-4	-23	-39	-20
SMILES	Rpn11 block	XiGFP reactiv	Rin1 Abl inh	NadD inh	ABHD5 PLIN5 PPI	Rpn11 confirm	MMP-2 inh	Thrombin FP
C[C@H](CO)N1C[C@H](C)[C@H](CN(C)Cc2ccc(Cl)c(Cl)c2)OCCCC[C@H](C)Oc2ccc(NC(=O)Nc3ccccc3)cc2C1=O	x	0	x	x	x	x	x	x
Cc1ccccc1-n1c(C)cc(/C=C2/C(=N)N3C(c4ccccc4)=CSC3=NC2=O)c1C	103*	0	-2	22	-1	27	23	29
COc1cc(/C=C/c2[nH]c(=O)[nH]c(=O)c2[N+](=O)[O-])ccc1OCCC(C)C	56*	0	2	2	-1	28	-20	-20
CC(C)C#Cc1cnc2c(c1)C(=O)N([C@H](C)CO)C[C@H](C)[C@H](CN(C)C(=O)C1CCC1)O2	x	-1	x	x	x	x	x	x
C[C@@H]1CC[C@]2(C(=O)O)CC[C@]3(C)C(=CCC4[C@@]5(C)CC[C@H](O)[C@@](C)(C(=O)O)C5CC[C@]43C)C2[C@]1(C)O (stereo partly drawn)	-1	0	3	1	3	x	x	x
Cc1ccc(N(Cc2ccccc2)C(=O)c2cc(S(=O)(=O)N3CCOCC3)ccc2Cl)cc1	18	0	0	-2	-4	x	x	x
CCc1nnc(NS(=O)(=O)c2ccc(NC(=S)NC(=O)/C=C/c3ccccc3)cc2)s1	11	0	-2	20	-1	x	x	x
N=C1/C(=C\c2ccc(-c3cccc(C(=O)O)c3)o2)C(=O)N=C2SC=C(c3ccccc3)N12	108*	0	-4	49*	0	149*	27	51*
COc1ccc2c(C)cc(SCC#N)nc2c1	41*	x	2	-6	7	37	-64	19
CC(C)NC(=O)N(C)C[C@@H]1Oc2ccc(NC(=O)Cc3cn(C)c4ccccc34)cc2CC(=O)N([C@@H](C)CO)C[C@H]1C	x	0	x	x	x	x	x	x
COc1ccc2c3c(n(C)c2c1)[C@H](CO)N(C)CC31CCN(S(C)(=O)=O)CC1	x	0	x	x	x	x	x	x
CCCCN=c1scc(-c2ccc3c(c2)NC(=O)CO3)n1N=C1CCCC1	55*	x	-1	-7	-11	42*	16	28
CCOC(=O)c1c(NC(=O)C(C)OC(=O)c2ccc(NC(=O)CC#N)cc2)sc2c1CCCC2 (stereo not drawn)	53*	0	4	21	9	39	5	25
COc1cc(/C=C/c2nc3ccccc3c(=O)[nH]2)cc(Cl)c1O	69*	0	1	-2	-6	2	12	158*
O=C(NCC[C@H]1CC[C@@H](NC(=O)c2ccccc2F)[C@@H](CO)O1)c1cnccn1	x	1	x	x	x	x	x	x
COc1ccc(Cl)cc1C(=O)NC(=S)Nc1nc(C)cc(C)n1	3	0	2	4	4	x	x	x
O=C(N/N=C/c1sc(N2CCOCC2)nc1-c1ccccc1)c1ccccc1O	58*	3	-3	10	8	12	-34	-8
O=C(NCCCN1CCCCCC1)c1ccc(CS(=O)(=O)Cc2ccccc2F)o1	73*	x	0	20	-3	75*	-436	3

Screening data as filed in PubChem BioAssay.
